The record followed here is ChEMBL document CHEMBL1131222, “Novel thieno[2,3-d][1,3]oxazin-4-ones as inhibitors of human leukocyte elastase” (J Med Chem, 1998).

Data set [1] can be described thus: Alkaline hydrolysis rate (logk-OH). Format: ADME. Conditions: 50 mM CAPS, pH 10.5 or 11.5, 25 °C. Put shortly:
(§1)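 Thienooxazinone loss followed spectrophotometrically at a fixed wavelength (330–355 nm) in 50 mM CAPS, pH 10.5 or 11.5, 25 °C. Final inhibitor concentration 10–25 μM, 5% final DMSO. Curves analysed as first-order reactions. For some compounds at pH 10.5, reverse-phase HPLC aliquots were taken every 3 h over 24 h, with peak areas at 240 nm fitted to a first-order equation.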

Data set [2] concerns the target T1, Neutrophil elastase (Homo sapiens) (UniProt P08246).
T1 sequence (whole entry): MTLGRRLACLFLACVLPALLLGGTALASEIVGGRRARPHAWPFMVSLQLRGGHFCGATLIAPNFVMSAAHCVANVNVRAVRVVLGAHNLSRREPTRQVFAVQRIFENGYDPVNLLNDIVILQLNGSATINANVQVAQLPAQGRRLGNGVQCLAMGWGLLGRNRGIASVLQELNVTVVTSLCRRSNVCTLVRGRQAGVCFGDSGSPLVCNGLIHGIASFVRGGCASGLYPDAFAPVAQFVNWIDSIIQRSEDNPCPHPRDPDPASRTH
Put plainly: Second order rate constant for enzyme-inhibitor complex Human Leukocyte Elastase inhibition was determined. Put shortly:
(§2)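 Progress-curve assay at 25 °C with HLE purified from human leukocytes, in 50 mM sodium phosphate, 500 mM NaCl, pH 7.8. Substrate was MeOSuc-Ala-Ala-Pro-Val-pNA (200 μM final, 405 nm, 30–75 min) or, for a few inhibitors, Suc-Ala-Ala-Pro-Val-AMC (125 μM final, ex 340/em 460 nm, 4–5 min). […] Curves were fitted by slow-binding kinetics (k_obs = k_on'[I] + k_off).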

A short description of data set [3]: Alkaline hydrolysis rate (k-OH). Format: ADME. Put shortly:
as §1

In data set [4] the target is T2, Neutrophil elastase (Homo sapiens, UniProt P08246).
T2 sequence (P08246 whole entry): T1 sequence (whole entry)
Briefly: Steady state inhibition constant for Human Leukocyte Elastase inhibition. The method, boiled down: as §2

The target of data set [5] is T2, Neutrophil elastase. Briefly: Negative logarithm of steady state constant Ki for enzyme-inhibitor complex Human Leukocyte Elastase inhibition. The method, boiled down: as §2
Data set [6] concerns the target T1, Neutrophil elastase (Homo sapiens).

Structures are written as SMILES.

The compound `CCN(CC)c1nc2sc(C)c(C)c2c(=O)o1` registered a Log kOH- in data set [1] of -1.63. The kon (10e3* M-1 s-1) in data set [2] was below 0.6. In data set [3], the kOH- is 0.023 M⁻¹ s⁻¹.
`CSc1nc2sc(C)c(C)c2c(=O)o1`: the Ki on Neutrophil elastase [4] is 0.035 µM; on Neutrophil elastase [5], 0.0347 µM. For the same compound, the “Log kOH-” value in data set [1] was 0.22. In data set [3], this compound gave a kOH- of 1.65 M⁻¹ s⁻¹.
`Cc1sc2nc(N(C)C3CCCCC3)oc(=O)c2c1C` had a Log kOH- in data set [1] of -1.11. The compound further returned a Kon (10e3* M-1 s-1) in data set [2] below 0.8. The same compound returned a kOH- in data set [3] of 0.077 M⁻¹ s⁻¹.
Turning to `CCOc1nc2sc3c(c2c(=O)o1)CCCC3`, the inhibition constant Ki is 0.00136 µM at Neutrophil elastase [4] and 0.00135 µM on Neutrophil elastase [5]. The “Log kOH-” value in data set [1] is reported as 0.44. In data set [3], this compound had a kOH- of 2.77 M⁻¹ s⁻¹.
The corresponding values for `O=c1oc(SCc2ccccc2)nc2sc3c(c12)CCCC3` are 0.29 µM, 0.288 µM, -0.45 and 0.355 M⁻¹ s⁻¹.
Turning to `CCCOc1nc2sc(C)c(C)c2c(=O)o1`, the Ki was 0.00402 µM at Neutrophil elastase [4] and 0.00398 µM on Neutrophil elastase [5]. Also, the “Log kOH-” value in data set [1] was determined as 0.39. In data set [3], the kOH- came out at 2.48 M⁻¹ s⁻¹.
On to `Cc1sc2nc(SCc3ccccc3)oc(=O)c2c1C`, for which the Ki on Neutrophil elastase [4] was 0.101 µM; at Neutrophil elastase [5], 0.1 µM. The same compound came in with a Log kOH- in data set [1] of -0.16. Besides, the kOH- in data set [3] was determined as 0.69 M⁻¹ s⁻¹.
`Cc1sc2nc(NC(C)C)oc(=O)c2c1C`: the koff in data set [6] worked out at 0.85. Besides, the Ki on Neutrophil elastase [4] is 0.0755 µM; on Neutrophil elastase [5] it was 0.0759 µM. Moreover, in data set [1], the Log kOH- is -1.14. This compound gave a kon (10e3* M-1 s-1) in data set [2] of 1.13. For the same compound, the kOH- in data set [3] was 0.073 M⁻¹ s⁻¹.
On to `CCSc1nc2sc3c(c2c(=O)o1)CCCC3`, for which the inhibition constant Ki was 0.0057 µM at Neutrophil elastase [4] and 0.00575 µM at Neutrophil elastase [5]. The compound also gave a Log kOH- in data set [1] of -0.22. This compound gave a kOH- in data set [3] of 0.59 M⁻¹ s⁻¹.
The corresponding values for `Cc1sc2nc(OCC(C)C)oc(=O)c2c1C` are 0.133 µM, 0.135 µM, 0.41 and 2.55 M⁻¹ s⁻¹.
The corresponding values for `CCCOc1nc2sc3c(c2c(=O)o1)CCCC3` are 0.00143 µM, 0.00145 µM, 0.44 and 2.75 M⁻¹ s⁻¹.
As to `CN(c1nc2sc3c(c2c(=O)o1)CCCC3)C1CCCCC1`, in data set [2], the kon (10e3* M-1 s-1) is below 0.6.
Turning to `COC(=O)CSc1nc2sc(C)c(C)c2c(=O)o1`, the koff in data set [6] was found to be 1.63. In addition, the Ki on Neutrophil elastase [4] is 0.238 µM; at Neutrophil elastase [5], 0.24 µM. In data set [1], the “Log kOH-” value was 0.01. The compound also displayed a kon (10e3* M-1 s-1) in data set [2] of 0.685. The kOH- in data set [3] came out at 1.03 M⁻¹ s⁻¹.
On to `COC(=O)CSc1nc2sc3c(c2c(=O)o1)CCCC3`, for which the inhibitory constant (Ki) at Neutrophil elastase [4] is 0.0179 µM; at Neutrophil elastase [5], 0.0178 µM. In data set [1], this compound displayed a Log kOH- of -0.04. Besides, in data set [3], the kOH- came to 0.92 M⁻¹ s⁻¹.
In the case of `CCSc1nc2sc(C)c(C)c2c(=O)o1`, the inhibitory constant (Ki) was 0.00273 µM at Neutrophil elastase [4] and 0.00275 µM on Neutrophil elastase [5]. In addition, the “Log kOH-” value in data set [1] worked out at 0.1. The same compound came in with a kOH- in data set [3] of 1.27 M⁻¹ s⁻¹.
For `CCOc1nc2scc(C(C)C)c2c(=O)o1`, the Ki is 0.00561 µM on Neutrophil elastase [4] and 0.00562 µM at Neutrophil elastase [5]. Moreover, the “Log kOH-” value in data set [1] came to 0.47. Moreover, in data set [3], the kOH- turned out to be 2.98 M⁻¹ s⁻¹.
As for `O=c1oc(N2CCOCC2)nc2sc3c(c12)CCCC3`, the Log kOH- in data set [1] is -1.08. The compound further returned a kon (10e3* M-1 s-1) in data set [2] below 0.8. The kOH- in data set [3] was found to be 0.083 M⁻¹ s⁻¹.
Regarding `CC(C)COc1nc2sc3c(c2c(=O)o1)CCCC3`, the Ki at Neutrophil elastase [4] is 0.051 µM; on Neutrophil elastase [5] it was 0.0513 µM. Besides, the “Log kOH-” value in data set [1] is 0.26. This compound also had a kOH- in data set [3] of 1.83 M⁻¹ s⁻¹.
The corresponding values for `CC(C)Nc1nc2sccc2c(=O)o1` are 0.0418 µM, 0.0417 µM, -0.48 and 0.332 M⁻¹ s⁻¹.
Take `CSc1nc2sc3c(c2c(=O)o1)CCCC3`: the koff in data set [6] turned out to be 15.6. Further, the results for the Ki on Neutrophil elastase [4] and on Neutrophil elastase [5] were 0.00574 µM and 0.00575 µM, respectively. In addition, the “Log kOH-” value in data set [1] stood at 0.21. The compound also gave a kon (10e3* M-1 s-1) in data set [2] of 272. For the same compound, the kOH- in data set [3] was 1.63 M⁻¹ s⁻¹.
Turning to `CCN(CC)c1nc2sc3c(c2c(=O)o1)CCCC3`, the inhibition constant Ki on Neutrophil elastase [4] is 0.0163 µM; on Neutrophil elastase [5], 0.0162 µM. Besides, in data set [1], the Log kOH- is -1.59. Besides, the kOH- in data set [3] stood at 0.025 M⁻¹ s⁻¹.
In the case of `Cc1sc2nc(N3CCOCC3)oc(=O)c2c1C`, the Log kOH- in data set [1] was -1.07. In data set [2], the kon (10e3* M-1 s-1) is below 0.6. The kOH- in data set [3] was 0.085 M⁻¹ s⁻¹.
`CC(C)Nc1nc2sc3c(c2c(=O)o1)CCCC3`: the Ki on Neutrophil elastase [4] and at Neutrophil elastase [5] was 0.145 µM each time. In data set [1], this compound gave a Log kOH- of -0.49. Further, the kOH- in data set [3] was determined as 0.323 M⁻¹ s⁻¹.
`CCOc1nc2sc(C)c(C)c2c(=O)o1`: the Ki on Neutrophil elastase [4] and at Neutrophil elastase [5] was 0.0107 µM in each case. Moreover, in data set [1], the “Log kOH-” value is listed as 0.45. In addition, the kOH- in data set [3] was determined as 2.82 M⁻¹ s⁻¹.
